Reference: the RNAGym collection of RNA variant scans (doi:10.1126/science.aae0568)
Variants at the floor of the assay were thinned out.

B1: tRNA (parent)
chain: GUUCCGUUGGCGUAAUGGUAACGCGUCUCCCUCCUAAGGAGAAGACUGCGGGUUCGAGUCCCGUACGGAACG

Variants of: B1
Assay: yeast fitness relative to wild type (ratio to wild type); higher = fitter; tRNA-Arg(CCU), competitive growth, 37 C, YPD
In short: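 For this measurement, the tRNA-Arg(CCU) gene was varied by chemical synthesis at a 3% per-site mutation rate across 69 sites, and each variant was placed at the native genomic locus in Saccharomyces cerevisiae. The pooled strains went through a 24-hour competition in YPD at 37°C in six parallel replicates, with amplicons from start and end populations read by 100-nucleotide paired-end sequencing. Darwinian fitness relative to wild type followed from the change in each genotype's frequency. Genotypes needed ≥ 100 starting reads, and estimates < 0.5 were set to 0.5.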
In the case of U28C G41C C49G, the yeast fitness is reported as at most 0.5. U28C G44C G56C showed a yeast fitness of 0.7. With U28C G50U A65C the yeast fitness was at most 0.5. Variant U28C G51C has a yeast fitness of 0.502. Variant U28C G52A has a yeast fitness of 0.836. Variant U28C G52C has a yeast fitness of 0.668. Work on U28C G52C A65C yielded a yeast fitness of 0.596. Variant U28C G58C has a yeast fitness of 0.912. U28C G67U showed a yeast fitness of 0.914. U28C U32A G44A A57C gave a yeast fitness of at most 0.5. U28C U32C C46G showed a yeast fitness of 0.722. U28C U35G A36C A65G C66A gave a yeast fitness of at most 0.5. Work on U28C U35G A69C yielded a yeast fitness of at most 0.5. In the case of U28C U47A C49U G63C, the yeast fitness is reported as 0.683. U28G A36U C60U showed a yeast fitness of at most 0.5. U28G A40U gave a yeast fitness of 0.843. Variant U28G A43G A45G C49U A57U has a yeast fitness of at most 0.5. Work on U28G A43U yielded a yeast fitness of 0.948. In the case of U28G A57U G63A, the yeast fitness is reported as 0.874. For U28G A70U, the yeast fitness was 0.842. For U28G C29A C55A, the yeast fitness was at most 0.5. In the case of U28G C29G C62A, the yeast fitness is reported as 0.711. In the case of U28G C29U A45C, the yeast fitness is reported as at most 0.5. U28G C29U G50C showed a yeast fitness of at most 0.5. Variant U28G C30A G51U has a yeast fitness of at most 0.5. In the case of U28G C30G A40C A42U G51A, the yeast fitness is reported as at most 0.5. U28G C31G G39A showed a yeast fitness of 0.578. Variant U28G C31U A40C A57G has a yeast fitness of 0.837. For U28G C46A C61G, the yeast fitness was at most 0.5. For U28G C46U C60A A65U A69U, the yeast fitness was at most 0.5. Variant U28G C49U A69U has a yeast fitness of 0.804. Work on U28G C55A yielded a yeast fitness of 0.572. For U28G C60A, the yeast fitness was 0.53. U28G C62G gave a yeast fitness of 0.587. Work on U28G G38C A40G yielded a yeast fitness of 0.546. Variant U28G G38U has a yeast fitness of 0.711. In the case of U28G G41C U64C, the yeast fitness is reported as 0.521. U28G G44C G48C showed a yeast fitness of 0.556. In the case of U28G G51C C55G, the yeast fitness is reported as at most 0.5. U28G G51U U64A C66U A69C gave a yeast fitness of at most 0.5. Variant U28G G58C has a yeast fitness of 0.771. With U28G U64A the yeast fitness was 0.65. U28G U64C gave a yeast fitness of 0.864. C29A A37C showed a yeast fitness of 0.597. C29A A37G C55A gave a yeast fitness of at most 0.5. C29A A37G C60A C66U showed a yeast fitness of at most 0.5. Work on C29A A37G G67C yielded a yeast fitness of 0.62. C29A A37G U64A A70U gave a yeast fitness of at most 0.5. C29A A40U U47A showed a yeast fitness of 0.772. Work on C29A A42U U64C yielded a yeast fitness of at most 0.5. In the case of C29A A57G, the yeast fitness is reported as 0.646. For C29A A57G A65C, the yeast fitness was at most 0.5. C29A A57U showed a yeast fitness of at most 0.5. With C29A A57U C60G the yeast fitness was at most 0.5. For C29A A70G, the yeast fitness was 0.723. For C29A C30U A42U, the yeast fitness was at most 0.5. C29A C30U C34U C61U C66A gave a yeast fitness of at most 0.5. Work on C29A C31G yielded a yeast fitness of 0.677. C29A C31U showed a yeast fitness of 0.713. For C29A C31U A37U A65G, the yeast fitness was at most 0.5. Work on C29A C31U A43C G44C A65U yielded a yeast fitness of at most 0.5. For C29A C31U A43U, the yeast fitness was 0.506. Variant C29A C31U C34A A36G G56C has a yeast fitness of at most 0.5. C29A C33G gave a yeast fitness of 0.616. In the case of C29A C33G C61U C66U, the yeast fitness is reported as at most 0.5. Work on C29A C33U yielded a yeast fitness of at most 0.5. C29A C33U C61U A69U gave a yeast fitness of at most 0.5. In the case of C29A C34U G48C A57U, the yeast fitness is reported as at most 0.5. C29A C34U G51A G52C U64C gave a yeast fitness of 0.663. C29A C46A C49A showed a yeast fitness of at most 0.5. C29A C46U C55A showed a yeast fitness of 0.572. C29A C46U C60U showed a yeast fitness of at most 0.5. C29A C49A gave a yeast fitness of 0.506. With C29A C49U G63A the yeast fitness was at most 0.5. C29A G38A A69U showed a yeast fitness of 0.583. In the case of C29A G38A U54C A69U, the yeast fitness is reported as at most 0.5. C29A G39A gave a yeast fitness of 0.725. C29A G39C G58A gave a yeast fitness of 0.905. With C29A G41A A43C the yeast fitness was 0.55. For C29A G44A C49A U59A, the yeast fitness was at most 0.5. In the case of C29A G44A U64C, the yeast fitness is reported as 0.56. C29A G44C showed a yeast fitness of 0.778. For C29A G50C, the yeast fitness was 0.553. In the case of C29A G51A C55A G56C A65U, the yeast fitness is reported as at most 0.5. C29A G56C A57U showed a yeast fitness of 0.583. C29A U35C C66U gave a yeast fitness of at most 0.5. With C29G A36C G41A G50A U53C the yeast fitness was at most 0.5. C29G A37C gave a yeast fitness of 0.56. With C29G A37G A57U the yeast fitness was 0.617. Work on C29G A37U C55G yielded a yeast fitness of 0.549. For C29G A40U C66G, the yeast fitness was 0.551. Variant C29G A40U G50C G67U A69G has a yeast fitness of at most 0.5. For C29G A40U G58A, the yeast fitness was at most 0.5. In the case of C29G A43C C55G, the yeast fitness is reported as 0.657. Work on C29G A57G yielded a yeast fitness of 0.715. C29G C30A showed a yeast fitness of 0.585. C29G C30G A36G A65C showed a yeast fitness of 0.505. With C29G C30G C49U the yeast fitness was 0.66. C29G C30G G63A showed a yeast fitness of 0.607. In the case of C29G C30U A36C A40G, the yeast fitness is reported as at most 0.5. C29G C30U U47C showed a yeast fitness of at most 0.5. C29G C31G C49A gave a yeast fitness of at most 0.5. Variant C29G C31G C49G C61G has a yeast fitness of at most 0.5. C29G C33A C34G showed a yeast fitness of at most 0.5. For C29G C33G G41C G67C, the yeast fitness was at most 0.5. In the case of C29G C33G U35G G44A G67A, the yeast fitness is reported as at most 0.5. C29G C33U gave a yeast fitness of at most 0.5. Work on C29G C33U A37G A40C yielded a yeast fitness of at most 0.5. With C29G C33U C61U A69C the yeast fitness was at most 0.5. C29G C33U C66U showed a yeast fitness of at most 0.5. For C29G C33U G58C C60G C62A, the yeast fitness was at most 0.5. With C29G C34A the yeast fitness was 0.585. C29G C34A A37G showed a yeast fitness of at most 0.5. Work on C29G C34U yielded a yeast fitness of 0.561. Variant C29G C34U C62U has a yeast fitness of at most 0.5. C29G C46A gave a yeast fitness of 0.661. C29G C46A A57G U59C gave a yeast fitness of at most 0.5. Work on C29G C49A G67C yielded a yeast fitness of at most 0.5. Variant C29G C49G G50C C62G A69U has a yeast fitness of 0.506. Work on C29G C55G A57G A69G yielded a yeast fitness of 0.606. Variant C29G C55G A70G has a yeast fitness of at most 0.5. For C29G C55U C62U, the yeast fitness was 0.567. For C29G C61A, the yeast fitness was at most 0.5. In the case of C29G G38A, the yeast fitness is reported as 0.614. C29G G38A A43G G50A showed a yeast fitness of at most 0.5. Variant C29G G38A G44A C46U C62G has a yeast fitness of at most 0.5. With C29G G38A U53A U64A the yeast fitness was at most 0.5. C29G G38C G44A gave a yeast fitness of 0.668. C29G G44A G56C C62A G67C showed a yeast fitness of at most 0.5. For C29G G44C C49G A57C, the yeast fitness was 0.598. C29G G48C U59A gave a yeast fitness of at most 0.5. Work on C29G G50C A65U yielded a yeast fitness of at most 0.5. C29G G63A gave a yeast fitness of 0.646. Work on C29G G67A yielded a yeast fitness of 0.565. In the case of C29G G68U, the yeast fitness is reported as 0.68. For C29G U32A U47C C62A, the yeast fitness was at most 0.5. For C29G U32C A40U C61U C66U, the yeast fitness was at most 0.5. Work on C29G U32C G51A yielded a yeast fitness of 0.723. Work on C29G U32G yielded a yeast fitness of at most 0.5. In the case of C29G U35A G48C, the yeast fitness is reported as at most 0.5. With C29G U35C C55G A57G the yeast fitness was at most 0.5. Work on C29G U35G C60U yielded a yeast fitness of at most 0.5. With C29G U47C the yeast fitness was 0.75. C29G U53C U54G gave a yeast fitness of 0.509. Work on C29G U54C yielded a yeast fitness of 0.664. C29G U54G U59A gave a yeast fitness of at most 0.5. Variant C29U A36C G56A has a yeast fitness of at most 0.5. Variant C29U A36U C49U has a yeast fitness of at most 0.5. C29U A37C G41A A70C showed a yeast fitness of at most 0.5. Variant C29U A37U C46U U59G has a yeast fitness of at most 0.5. In the case of C29U A40C C49G G63A, the yeast fitness is reported as at most 0.5. Work on C29U A40U G41C yielded a yeast fitness of at most 0.5. Work on C29U A42G A43G yielded a yeast fitness of at most 0.5. Variant C29U A42U A43U U54C C55G has a yeast fitness of at most 0.5. With C29U A43C A69U the yeast fitness was 0.673. For C29U A43G, the yeast fitness was 0.883. C29U A43G C49A showed a yeast fitness of 0.615. In the case of C29U A43U G52C U59A, the yeast fitness is reported as at most 0.5. With C29U A45C the yeast fitness was 0.778. For C29U A45C A57G A65U, the yeast fitness was at most 0.5. C29U A45U U47C U54A showed a yeast fitness of at most 0.5. For C29U A69U, the yeast fitness was 0.868. In the case of C29U A70C, the yeast fitness is reported as 0.867. C29U C30A C61G showed a yeast fitness of at most 0.5. C29U C30A C61U showed a yeast fitness of at most 0.5. With C29U C30A U59G A69C the yeast fitness was at most 0.5. With C29U C30G U59A the yeast fitness was 0.617.
